The values that follow come from ChEMBL document CHEMBL4706687, “Synthesis and Pharmacological Evaluation of Novel Non-nucleotide Purine Derivatives as P2X7 Antagonists for the Treatment of Neuroinflammation” (J Med Chem, 2021).

Structures are written as SMILES. Activity calls are given as the source filed them. The rule behind the calls is not given here.

Experiment [1] concerns the target T1, P2X purinoceptor 7 (Homo sapiens) (UniProt Q99572).
T1 sequence (whole entry): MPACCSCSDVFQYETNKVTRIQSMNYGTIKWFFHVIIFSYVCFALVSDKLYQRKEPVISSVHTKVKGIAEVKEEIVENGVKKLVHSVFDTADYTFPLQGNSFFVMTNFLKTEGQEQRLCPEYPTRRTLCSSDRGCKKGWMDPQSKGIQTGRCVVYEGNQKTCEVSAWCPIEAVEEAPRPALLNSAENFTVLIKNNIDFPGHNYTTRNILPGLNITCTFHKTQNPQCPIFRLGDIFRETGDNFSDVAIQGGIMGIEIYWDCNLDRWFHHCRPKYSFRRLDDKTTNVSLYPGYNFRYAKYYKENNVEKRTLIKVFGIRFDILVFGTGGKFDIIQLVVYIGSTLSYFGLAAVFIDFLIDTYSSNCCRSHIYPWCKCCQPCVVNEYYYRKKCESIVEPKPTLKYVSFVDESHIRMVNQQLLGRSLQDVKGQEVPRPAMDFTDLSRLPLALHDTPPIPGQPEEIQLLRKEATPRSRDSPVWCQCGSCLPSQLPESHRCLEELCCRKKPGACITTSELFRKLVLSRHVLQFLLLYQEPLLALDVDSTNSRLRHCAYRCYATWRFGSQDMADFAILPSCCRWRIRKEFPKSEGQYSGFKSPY
Description: (§1) Antagonist activity at human P2X7 receptor expressed in HEK293 cells assessed as reduction in benzoyl-ATP-induced intracellular Ca2+ level by Fura-2 dye based fluorescence assay. The note with it: filed as antagonist. The class given is cell-based. A digest of the protocol:
(§2)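 hP2X7-HEK293 cells 24–48 h after seeding, loaded with Fura-2-AM 8 μM for 1 h, then washed in Mg²⁺-free Tyrode (2 mM CaCl₂, pH 7.4) for 15–30 min with compound present. Excitation 340/380 nm, emission 520 nm. Basal recording, then BzATP injected (100 μM final). [Ca²⁺]c from Grynkiewicz equation. Blockade as percent of BzATP peak in Tyrode-only wells; triplicates.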

The target in experiment [2] is T2, P2X purinoceptor 7 (Homo sapiens, UniProt Q99572).
T2 sequence (Q99572 whole entry): T1 sequence (whole entry)
The experiment is described as §1. The class given is cell-based. The essentials: as §2

Experiment [3] deals with T1, P2X purinoceptor 7 (Homo sapiens). The experiment in a line: Antagonist activity at human P2X7 receptor expressed in HEK293 cells assessed as reduction in benzoyl-ATP-induced YO-PRO-1 dye uptake at 10 uM pre-incubated for 20 mins before YO-PRO-1 addition and measured after 25 mins by fluorescence plate reader analysis relative to control. In kind it is cell-based. The note with it: filed as antagonist, time 45.0 min. The essentials:
(§3)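 Stably transfected hP2X7-HEK293 cells, 48 h after seeding, in Mg²⁺-free Krebs-HEPES (0.2 mM CaCl₂, pH 7.4). Compound preincubation 20 min, then YO-PRO-1 2 μM, then BzATP 30 μM. Fluorescence at 485/520 nm read for 25 min. Each well normalized to Fmax (0.5% Triton X-100) and Fmin (2 M MnCl₂): F = (Fx − F0)/(Fmax − Fmin). Triplicates from three cultures. IC50 is the concentration halving BzATP-induced uptake.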

In experiment [4] the target is T3, P2X purinoceptor 2 (Rattus norvegicus) (UniProt P49653).
T3 sequence (whole entry): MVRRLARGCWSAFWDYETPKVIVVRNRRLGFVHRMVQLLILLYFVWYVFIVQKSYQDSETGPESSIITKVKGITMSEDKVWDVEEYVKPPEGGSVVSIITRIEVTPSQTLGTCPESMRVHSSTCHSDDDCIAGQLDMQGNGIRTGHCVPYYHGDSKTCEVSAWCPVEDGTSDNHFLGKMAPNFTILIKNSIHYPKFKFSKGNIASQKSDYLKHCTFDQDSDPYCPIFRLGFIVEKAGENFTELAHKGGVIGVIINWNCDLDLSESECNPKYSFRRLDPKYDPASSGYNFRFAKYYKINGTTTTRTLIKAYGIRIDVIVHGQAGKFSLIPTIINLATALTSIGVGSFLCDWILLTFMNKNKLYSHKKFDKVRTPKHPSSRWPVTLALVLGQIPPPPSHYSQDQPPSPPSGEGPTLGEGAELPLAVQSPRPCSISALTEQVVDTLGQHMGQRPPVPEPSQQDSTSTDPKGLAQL
Description: Antagonist activity at rat P2X2 receptor expressed in Xenopus laevis oocytes assessed as reduction in ATP-induced channel currents at 100 uM by TEVC electrophysiology assay relative to control. In kind it is cell-based. Conditions: Oocyte. The essentials: (§4)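 Two-electrode voltage clamp at −70 mV in low divalent-cation solution, oocytes incubated 1–2 days at 16–18 °C after 50 nL cRNA injection: rP2X1 and rP2X4 at 0.5 mg/mL, rP2X2 0.1 mg/mL, rP2X7 25 μg/mL. ATP 10 μM for rP2X1 and rP2X2, 30 μM for rP2X4 and rP2X7. Compound applied 3 min without perfusion. Currents normalized to control; three oocytes from two frogs.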

The target in experiment [5] is T2, P2X purinoceptor 7. Description: Antagonist activity at human P2X7 receptor expressed in HEK293 cells assessed as reduction in benzoyl-ATP-induced YO-PRO-1 dye uptake pre-incubated for 20 mins before YO-PRO-1 addition and measured after 25 mins by fluorescence plate reader analysis relative to control. The class given is cell-based. A digest of the protocol: as §3

The target of experiment [6] is T4, P2X purinoceptor 1 (Rattus norvegicus) (UniProt P47824).
T4 sequence (whole entry): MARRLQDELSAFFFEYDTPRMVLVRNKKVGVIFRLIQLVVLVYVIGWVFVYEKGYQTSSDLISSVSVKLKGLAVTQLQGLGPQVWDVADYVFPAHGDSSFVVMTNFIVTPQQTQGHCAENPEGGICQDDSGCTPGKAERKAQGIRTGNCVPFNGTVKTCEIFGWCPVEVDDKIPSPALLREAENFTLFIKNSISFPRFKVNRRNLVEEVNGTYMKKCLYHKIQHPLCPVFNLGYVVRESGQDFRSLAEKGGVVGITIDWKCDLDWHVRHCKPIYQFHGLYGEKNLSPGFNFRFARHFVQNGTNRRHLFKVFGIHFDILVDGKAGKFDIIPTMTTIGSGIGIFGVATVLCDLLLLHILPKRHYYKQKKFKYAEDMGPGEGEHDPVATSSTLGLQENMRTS
Description: Antagonist activity at rat P2X1 receptor expressed in Xenopus laevis oocytes assessed as reduction in ATP-induced channel currents at 100 uM by TEVC electrophysiology assay relative to control. The class given is cell-based. Conditions: Oocyte. A digest of the protocol: as §4

The subject of a further experiment is Peritoneal macrophage. The experiment in a line: Inhibition of Il-1beta production in LPS-stimulated C57BL/6 mouse peritoneal macrophages pre-incubated for 15 mins followed by ATP addition for 30 mins by ELISA method. The class given is functional, tissue-based. The note with it: time 45.0 min. The essentials:
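Thioglycolate-elicited peritoneal macrophages from 6–8-week male C57BL/6 mice, 3 × 10⁵ cells/well. Primed 4 h with LPS 1 μg/mL (E. coli 026:B6), then serum-free DMEM with compound for 15 min, then ATP for 30 min. Supernatant IL-1β measured by ELISA, expressed as percent of ATP-only control. Triplicates from three mice.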

As a reminder, the inhibition is how much of the control response was suppressed. A word on the IC50: it is the concentration at which inhibition is half-maximal.

`O=C(Cn1cnc2c(Cl)ncnc21)c1ccc(Cl)cc1Cl`: the inhibition entry was “Dose-dependent effect” in experiment [1], 63% in experiment [3] and “Dose-dependent effect” in the experiment with Peritoneal macrophage. Also, the figures for the IC50 at P2X purinoceptor 7 [2] and at P2X purinoceptor 7 [5] were 13.7 µM and 9 µM, respectively. The inhibition entry in experiment [4] and in experiment [6] was “inactive” in each case.
